Data: ChEMBL document CHEMBL1770120 (Eur J Med Chem, 2011)

Assays:
[1] = Total plasma clearance in Sprague-Dawley rat at 5 mg/kg, iv by LC-MS/MS analysis; format: ADME, organism-based; set-up: dose 5 mg/kg, route intravenous
Method in brief: (§1)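 Male Sprague-Dawley rats (200–220 g), five per group, fasted from the evening before dosing until 2 h post-dose. Single i.v. dose of 5 mg/kg in cremophor:ethanol (1:1) diluted with sterile 0.154 M NaCl, given at 10 ml/kg. Plasma sampled 5–1440 min. Plasma kept at -20 °C and assayed by LC-MS-MS after liquid–liquid extraction. Parameters from mean plasma concentrations by non-compartmental analysis.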

[2] = Apparent volume of distribution in Sprague-Dawley rat at 5 mg/kg, iv by LC-MS/MS analysis; format: ADME, organism-based; set-up: dose 5 mg/kg, route intravenous; details: in vivo, read-out: Vz; method in brief: as §1
[3] = Cytotoxicity against human KB-0528 cells after 72 hrs by SRB assay; format: functional, cell-based; details: KB-0528, 72 h
Method in brief: (§2)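 Cells grown in RPMI 1640 with 10% FBS at 37 °C under 5% CO2 and seeded at 0.4–1.0 × 10^4 cells/well. Compounds added after 24 h from DMSO stock, at least five concentrations, final DMSO ≤0.1%. Exposure 72 h. Growth read by SRB staining at OD 520 nm. Three experiments, each in quadruplicate. IC50 taken from survival (%) versus concentration curves.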

[4] = Cytotoxicity against human HL60-0607-2 cells after 72 hrs by SRB assay; format: functional, cell-based; method in brief: as §2
[5] = Cytotoxicity against multidrug-resistant human KBR-0530 cells after 72 hrs by SRB assay; format: functional, cell-based; details: KBR-0530, 72 h; method in brief: as §2
[6] = Cytotoxicity against multidrug-resistant human KBR-0602 cells after 72 hrs by SRB assay; format: functional, cell-based; details: KBR-0602, 72 h; method in brief: as §2
[7] = Cytotoxicity against multidrug-resistant human HL60OR-0604-2 cells after 72 hrs by SRB assay; format: functional, cell-based; method in brief: as §2
[8] = AUC (0 to t) in Sprague-Dawley rat at 5 mg/kg, iv by LC-MS/MS analysis; format: ADME, organism-based; set-up: dose 5 mg/kg, route intravenous; details: plasma; method in brief: as §1
[9] = AUC (0 to infinity) in Sprague-Dawley rat at 5 mg/kg, iv by LC-MS/MS analysis; format: ADME, organism-based; set-up: time infinity, dose 5 mg/kg, route intravenous; details: plasma; method in brief: as §1
[10] = Mean residence time in Sprague-Dawley rat at 5 mg/kg, iv by LC-MS/MS analysis; format: ADME, organism-based; set-up: dose 5 mg/kg, route intravenous; details: in vivo; method in brief: as §1
[11] = Half life in Sprague-Dawley rat plasma at 5 mg/kg, iv by LC-MS/MS analysis; format: ADME, organism-based; set-up: dose 5 mg/kg, route intravenous; method in brief: as §1
[12] = Ratio of compound IC50 to docetaxel IC50 for human HL60-0607-2 cells; format: functional
[13] = Ratio of compound IC50 to docetaxel IC50 for human HL60OR-0604-2 cells; format: functional
[14] = Intrinsic clearance in human liver microsomes; format: ADME, Microsome
Method in brief: (§3)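 Test compound at 5 µmol/L with pooled human liver microsomes (0.5 mg/mL) and 1 mM NADPH in 0.1 M potassium phosphate buffer, pH 7.4, at 37 °C. Reactions stopped with acetonitrile at 0, 5, 10, 15, 30 and 60 min. Samples extracted with n-hexane:dichloromethane:isopropanol and spun to remove protein. Remaining parent measured by HPLC-MS (ESI positive).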

[15] = (§4) Metabolic stability in human liver microsomes assessed as unchanged remaining compound after 60 mins; format: ADME, Microsome; details: liver microsomes, read-out: Stability; method in brief: as §3
[16] = (§5) Half life in human liver microsomes; format: ADME, Microsome; details: liver microsomes; method in brief: as §3
Liver microsomes [17] = test: as §4; format: ADME, Microsome; details: microsomes, 1 h; method in brief: as §3
Liver microsomes [18] = test: as §5; format: ADME, Microsome; details: microsomes; method in brief: as §3

SMILES	clearance [1] [mL/min/kg]	Vd [2] [L/kg]	AUC(0-t) [8] [ng·h/mL]	AUC(0-inf) [9] [ng·h/mL]	MRT [10] [h]	half-life [11] [h]	CLint scaled [14] [mL/min/kg]	remaining at 1 h [15] [%]	half-life [16] [h]	Stability (Liver microsomes [17]) [%]	t1/2 (Liver microsomes [18]) [h]	IC50 [3] [nM]	IC50 [4] [nM]	IC50 [5] [nM]	IC50 [6] [nM]	IC50 [7] [nM]	Ratio IC50 [12]	Ratio IC50 [13]
CC(=O)O[C@@]12CO[C@@H]1C[C@H](O)[C@@]1(C)C(=O)[C@H](O)C3=C(C)[C@@H](OC(=O)[C@H](O)[C@@H](NC(=O)OC(C)(C)C(F)(F)F)c4ccc(F)cc4)C[C@@](O)([C@@H](OC(=O)c4ccccc4)[C@H]21)C3(C)C	21.3	15.8	3870	3980	2.78	8.5	0.36	88.5	57.8			0.0259	0.000358	0.332	0.432	0.0155	20	10
CC(=O)O[C@@]12CO[C@@H]1C[C@H](O)[C@@]1(C)C(=O)[C@H](O)C3=C(C)[C@@H](OC(=O)[C@H](O)[C@@H](NC(=O)OC(C)(C)C(F)(F)F)c4ccccc4)C[C@@](O)([C@@H](OC(=O)c4cccc(F)c4)[C@H]21)C3(C)C	21.3	13.7	3870	3940	2.13	7.62						0.21	0.0547	0.108	0.149	0.191		
CC(=O)O[C@@]12CO[C@@H]1C[C@H](O)[C@@]1(C)C(=O)[C@H](O)C3=C(C)[C@@H](OC(=O)[C@H](O)[C@@H](NC(=O)OC(C)(C)C(F)F)c4ccccc4)C[C@@](O)([C@@H](OC(=O)c4cccc(F)c4)[C@H]21)C3(C)C	42.5	36.2	1930	1990	2.4	10.2							0.183	0.161	0.182	0.584		
CC(=O)O[C@@]12CO[C@@H]1C[C@H](O)[C@@]1(C)C(=O)[C@H](O)C3=C(C)[C@@H](OC(=O)[C@H](O)[C@@H](NC(=O)OC(C)(C)CF)c4ccc(F)cc4)C[C@@](O)([C@@H](OC(=O)c4ccccc4)[C@H]21)C3(C)C	50.3	22	1640	1660	2.13	5.06	8.62			53.8	2.407	0.915	0.14	0.232	0.195	0.51		
CC(=O)O[C@@]12CO[C@@H]1C[C@H](O)[C@@]1(C)C(=O)[C@H](O)C3=C(C)[C@@H](OC(=O)[C@H](O)[C@@H](NC(=O)OC(C)(C)C(F)F)c4ccc(F)cc4)C[C@@](O)([C@@H](OC(=O)c4ccccc4)[C@H]21)C3(C)C	25.2	27.4	3150	3360	4.28	13.4	3.41			72.4	6.08	0.397	0.0168	0.321	0.885	2.08		
CC(=O)O[C@@]12CO[C@@H]1C[C@H](O)[C@@]1(C)C(=O)[C@H](O)C3=C(C)[C@@H](OC(=O)[C@H](O)[C@@H](NC(=O)OC(C)(C)C(F)(F)F)c4ccccc4)C[C@@](O)([C@@H](OC(=O)c4ccccc4)[C@H]21)C3(C)C	21	18.1	3860	3960	2.32	9.91						0.0834	0.263	0.694	0.626	0.41		

Now from value to compound, other results behind:

clearance [1] [mL/min/kg]	Vd [2] [L/kg]	AUC(0-t) [8] [ng·h/mL]	AUC(0-inf) [9] [ng·h/mL]	MRT [10] [h]	half-life [11] [h]	CLint scaled [14] [mL/min/kg]	remaining at 1 h [15] [%]	half-life [16] [h]	Stability (Liver microsomes [17]) [%]	t1/2 (Liver microsomes [18]) [h]	SMILES	IC50 [3] [nM]	IC50 [4] [nM]	IC50 [5] [nM]	IC50 [6] [nM]	IC50 [7] [nM]	Ratio IC50 [12]	Ratio IC50 [13]
125	78.8	646	667	3.34	7.37						CC(=O)O[C@@]12CO[C@@H]1C[C@H](O)[C@@]1(C)C(=O)[C@H](O)C3=C(C)[C@@H](OC(=O)[C@H](O)[C@@H](NC(=O)OC(C)(C)C)c4ccccc4)C[C@@](O)([C@@H](OC(=O)c4ccccc4)[C@H]21)C3(C)C.O.O.O [DOCETAXEL]	0.454	0.0115	0.132	0.234	0.114		
84.8	89.7	914	994	5.62	12.2						CC(=O)O[C@@]12CO[C@@H]1C[C@H](O)[C@@]1(C)C(=O)[C@H](O)C3=C(C)[C@@H](OC(=O)[C@H](O)[C@@H](NC(=O)OC(C)(C)CF)c4ccccc4)C[C@@](O)([C@@H](OC(=O)c4ccccc4)[C@H]21)C3(C)C	0.506	0.156	0.0322	0.792	0.958		
37.7	22.7	2190	2240	2.3	6.8						CC(=O)O[C@@]12CO[C@@H]1C[C@H](O)[C@@]1(C)C(=O)[C@H](O)C3=C(C)[C@@H](OC(=O)[C@H](O)[C@@H](NC(=O)OC(C)(C)CF)c4ccccc4)C[C@@](O)([C@@H](OC(=O)c4cccc(F)c4)[C@H]21)C3(C)C	0.248	0.00111	0.0669	0.205	2.97		
29.8	20.2	2860	2930	2.76	7.69						CC(=O)O[C@@]12CO[C@@H]1C[C@H](O)[C@@]1(C)C(=O)[C@H](O)C3=C(C)[C@@H](OC(=O)[C@H](O)[C@@H](NC(=O)OC(C)(C)C(F)F)c4ccccc4)C[C@@](O)([C@@H](OC(=O)c4ccccc4)[C@H]21)C3(C)C	0.282	0.176	0.332	0.369	0.554		
